Our source for the yeast fitness values is the RNAGym collection of RNA variant scans (doi:10.1126/science.aae0568).

This sample holds only a part of the variants without activity.

The chains are these.
B1: tRNA (parent)
chain: GUUCCGUUGGCGUAAUGGUAACGCGUCUCCCUCCUAAGGAGAAGACUGCGGGUUCGAGUCCCGUACGGAACG

Variants of B1 are the subject of the series. Put plainly: yeast fitness relative to wild type (ratio to wild type); higher = fitter; tRNA-Arg(CCU), competitive growth, 37 C, YPD. In a few lines: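 A pool of Saccharomyces cerevisiae strains, each with a tRNA-Arg(CCU) gene variant at the native genomic locus, was competed in YPD at 37°C for 24 hours across six parallel replicates. The variants had been chemically synthesised at a 3% per-site mutation rate over 69 sites, and gene amplicons before and after competition were read by 100-nucleotide paired-end sequencing. Darwinian fitness relative to wild type rested on changes in genotype frequencies. Genotypes required ≥ 100 starting reads, and estimates < 0.5 were set to 0.5.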
A37U G48C: the yeast fitness was found to be 0.674.
Regarding A36U C49G G50C, the yeast fitness was not above 0.5.
For the variant A36G U53A, the yeast fitness is 0.754.
In the case of A36U C46A, the yeast fitness was determined as 0.763.
Turning to A36U C46U, the yeast fitness is 0.608.
With A37C A45U G52C, the yeast fitness is not above 0.5.
A36G C61G A69G: the yeast fitness was found to be 0.56.
For the variant A37G A42C A65U A69C, the yeast fitness is not above 0.5.
Turning to A37C C46U U53C, the yeast fitness was not above 0.5.
Consider A37C U47C G51A, for which the yeast fitness is not above 0.5.
Regarding A36G A45U A70U, the yeast fitness turned out to be 0.708.
For A37U C46A, the yeast fitness was found to be 0.816.
As for A36G G68C, the yeast fitness came to 0.779.
For the variant A36U C61U C66U, the yeast fitness worked out at 0.582.
In the case of A37G A42G C49A, the yeast fitness is not above 0.5.
G38A U47A C55G: the yeast fitness was found to be 0.658.
The same measure for A37C A69U: 1.03; for A37C A69C: 0.865.
Then A37C G52A U53A, with 0.566; and A37G C66A, with 0.63; and A37C A57U U59C, with not above 0.5.
With A37U G50A A69U, the yeast fitness came to 0.805.
For the variant A36G A42U U53C G58C, the yeast fitness was determined as 0.569.
The same measure for G38A A40U A65G: not above 0.5; for A36U A65U G67A A70G: not above 0.5.
Consider A37G G50A, for which the yeast fitness amounted to 0.842.
Consider A37C C46G, for which the yeast fitness worked out at 0.947.
The same measure for A37U G39C G48A U53G: not above 0.5.
For the variant G38A C55G, the yeast fitness was determined as 0.564.
As for G38A C55U, the yeast fitness was 0.849.
Regarding A37U G52A, the yeast fitness was 0.534.
For the variant A37G G44A U64G, the yeast fitness was not above 0.5.
As for A37C C61U, the yeast fitness worked out at 0.681.
Then A37C C61G, with 0.584.
Consider A36U A42U C46U G56C C61G A65U G67A A70G, for which the yeast fitness was not above 0.5.
Regarding A37C C49U C55A C60A, the yeast fitness was not above 0.5.
The same measure for A37G C55U: 0.519; for A36U A57C: 0.528; for A36U A57U: 0.547.
Consider A36U A57G, for which the yeast fitness was determined as 0.582.
A37C A45U: the yeast fitness is 0.695.
The same measure for A37U G38C G63A: not above 0.5; for A37U A42C G48C A70U: not above 0.5; for A36G C62G: 0.905.
The same measure for A36G C62A: 0.672; for A36G C62U: 1.05.
The same measure for A37G G41A G50A: not above 0.5.
Regarding A36U C61U, the yeast fitness stood at 0.693.
On to A37C A43C A70U, for which the yeast fitness turned out to be 0.622.
For the variant A36U C49G U54C, the yeast fitness is 0.66.
On to A36U G41C, for which the yeast fitness worked out at 0.686.
Then G38A C62A, with 0.742; and G38A C62G, with 0.648; and A37G A69C, with 0.97.
On to G38A U54A A57C, for which the yeast fitness was 0.551.
On to A36U A40U A45G G58C, for which the yeast fitness stood at 0.565.
The same measure for A36G C60A: 0.575.
For A37U C60U C62G U64A A69U, the yeast fitness was not above 0.5.
As for G38A A40U, the yeast fitness is 0.747.
As for A37U C61U, the yeast fitness was 0.771.
Regarding A37U U47C, the yeast fitness stood at 0.667.
Turning to A37U U47A, the yeast fitness came to 0.796.
Then A37G A42C, with 0.806.
The same measure for A37U A65G C66A: not above 0.5; for A36G C60G A70G: not above 0.5.
On to A37G A40U A65G, for which the yeast fitness is 0.571.
In the case of G38A A65C, the yeast fitness was 0.707.
For A36G A45C C55G G58C, the yeast fitness was 0.689.
Consider A36G A45C C66U, for which the yeast fitness is 0.787.
Then A37G C62A, with 0.582; and A37U C62A, with 0.523.
As for G38A A40C G56A C66U A70C, the yeast fitness is not above 0.5.
Then G38A G41C, with 0.659.
Then A37G C60U A70U, with not above 0.5; and A36G G44A, with 0.978.
Then A37U A40C G51C C66A, with not above 0.5; and G38A A43G, with 0.607.
A37C U47G: the yeast fitness was 0.573.
The same measure for A37C A42C A69U: 0.749.
Then A37C G39C, with 0.534; and G38A G67A, with 0.881.
For the variant G38A A45C, the yeast fitness was determined as 0.818.
As to A37U U53G C55G C62A, the yeast fitness amounted to 0.744.
For A36G A57G C61U, the yeast fitness is 0.56.
The same measure for A37U G38C A65C: not above 0.5.
For A36G G48C C60A, the yeast fitness is not above 0.5.
As to A37G U53G, the yeast fitness was not above 0.5.
As for A37G U53C, the yeast fitness stood at 0.553.
Consider A36U G39A A45G G63U, for which the yeast fitness is 0.535.
On to A36G U47C, for which the yeast fitness worked out at 0.989.
Regarding A36G U47A G67C, the yeast fitness was not above 0.5.
Then A36U U64A, with 0.535; and A37G U47G G52A, with not above 0.5; and A36G A43C, with 0.819.
As to A36G G38C G63A, the yeast fitness is not above 0.5.
Turning to A36G A40U G44A, the yeast fitness turned out to be 1.06.
Take A37G G67C: the yeast fitness was found to be 0.79.
Turning to A36G C61U A69C, the yeast fitness amounted to 0.693.
With A36G A69G, the yeast fitness was 0.932.
As to A37U C66U, the yeast fitness was determined as 0.627.
As to A36G G39C C49U U54G, the yeast fitness stood at 0.58.
Consider A37U A45C C46A, for which the yeast fitness was 0.598.
Take A37U G56C: the yeast fitness came to 0.528.
As to A36G G52A C66A A69U, the yeast fitness was not above 0.5.
Turning to A37C G44C G52C G58A, the yeast fitness is not above 0.5.
As to A37U A45U, the yeast fitness was found to be 0.64.
Then A37C G39A C60G C66A, with not above 0.5; and A37U G38C, with 0.557; and A37G G44A A65C, with 0.561.
With A37C C62A, the yeast fitness is 0.874.
With A36U G58C A65U, the yeast fitness is not above 0.5.
For G38A U54C, the yeast fitness is 0.72.
Then G38A U47A C55G C61U, with 0.718.
With G38A C62G A70U, the yeast fitness is not above 0.5.
For G38A C55A G68A, the yeast fitness was not above 0.5.
On to G38A C46A A57G, for which the yeast fitness amounted to 0.769.
For the variant A36G G38C G58C, the yeast fitness came to 0.687.
For the variant A36U A43C U53C, the yeast fitness was not above 0.5.
Consider A36G A57G, for which the yeast fitness is 0.985.
Turning to A37G G39A C62U G63A, the yeast fitness is not above 0.5.
On to A37C G56A G68U, for which the yeast fitness came to 0.602.
On to A36U G56C A65C, for which the yeast fitness is not above 0.5.
For A37C C49A, the yeast fitness came to 0.651.
Regarding A37U C49A C66U, the yeast fitness is not above 0.5.
Regarding A37C A57U A65U, the yeast fitness is 0.637.
As to A36U A45G, the yeast fitness is 0.606.
As to A36G A43U U47G U53G, the yeast fitness was not above 0.5.
A37G G39A: the yeast fitness is 0.638.
Consider A37G A57G, for which the yeast fitness is 0.87.
The same measure for A37G A57U: 0.55; for A37U C55U A65U: not above 0.5; for A36U G48C C49G: not above 0.5.
For G38A A43G C46U C49U, the yeast fitness turned out to be 0.611.
As to A36U A42C C61G, the yeast fitness is not above 0.5.
As for A37C A42G, the yeast fitness came to 0.777.
For A37C C60U A70C, the yeast fitness came to 0.546.
Take A36G A70C: the yeast fitness turned out to be 1.02.
On to A36G A70U, for which the yeast fitness was 0.832.
With A36G A70G, the yeast fitness was 0.914.
The same measure for A37U A42U A65C: not above 0.5.
On to A37C G51A, for which the yeast fitness is 0.605.
Turning to A37C C46U A65C G68A, the yeast fitness is not above 0.5.
The same measure for A36G A45C G52C: 0.533; for A37G C49G C55U G56C G68A: not above 0.5.
Then G38A G44C U47G, with not above 0.5.
Take A37U G63C: the yeast fitness came to 0.591.
On to G38A G58C, for which the yeast fitness stood at 1.
Take G38A C61A A65U: the yeast fitness was not above 0.5.
Regarding A37G C46U C62G, the yeast fitness was 0.533.
Consider A37U G38C C61U, for which the yeast fitness is not above 0.5.
Regarding A37G G44A C66U, the yeast fitness came to 0.731.
On to A37C A43U G63A, for which the yeast fitness was 0.666.
Take A37C A45U G67C G68A: the yeast fitness is not above 0.5.
Regarding A36U C62U, the yeast fitness was 0.645.
Then A36U C62A, with 0.611.
As to A36G G67C, the yeast fitness was 0.759.
Then A37C G38A C66U, with 0.587; and A36U A43U, with 0.638; and A36U G48A, with 0.657.
For the variant A36U C46A C62G, the yeast fitness was not above 0.5.
The same measure for A37U G52A U54C G56C A57G: not above 0.5; for A37C G51A U53C C62A: not above 0.5.
In the case of A36U G50A C61U, the yeast fitness was not above 0.5.
Then A37C A45U G68C, with not above 0.5; and G38A C46A G50A U53C, with 0.596.
The same measure for A37G C55A G67A: not above 0.5; for A37G U59G: 0.75.
